Results as given in ChEMBL document CHEMBL1153533, “Phosphoramidate prodrugs of 2'-C-methylcytidine for therapy of hepatitis C virus infection” (J Med Chem, 2009).

How the values were obtained:
[1] = Selectivity index, ratio of CC50 for human HBI10A cells to EC50 for HCV infected in human HBI10A cells
How it was run: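 Subgenomic HCV replicon assay gives EC₅₀ (n = 2-9 independent determinations). CC₅₀ is the concentration cutting cell viability by 50%. SI = CC₅₀/EC₅₀.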

[2] = Cytotoxicity against human HBI10A cells
[3] = test system: Hepatitis C virus; test: Antiviral activity against HCV infected in human HBI10A cells by subgenomic viral replicon assay; assay type: functional, organism-based, Hepacivirus hominis
[4] = test system: Hepatitis C virus; test: Antiviral activity against HCV assessed as logarithmic reduction in plasma viral RNA at 1500 mg, QD after 14 days; assay type: functional, Hepacivirus hominis
[5] = test system: Hepatitis C virus; test: Antiviral activity against HCV assessed as logarithmic reduction in plasma viral RNA at 1500 mg, po BID after 14 days; assay type: functional, Hepacivirus hominis
[6] = test system: Hepacivirus hominis; test: Inhibition of HCV NS5B polymerase by cell-based assay
[7] = Drug concentration in hamster liver assessed as nucleoside triphosphate level at 1.5 umol/kg, sc after 6 hrs; conditions: cricetinae, in vivo
[8] = test system: Liver; test: Drug concentration in rat liver assessed as nucleoside triphosphate level at […], sc after 6 hrs; assay type: ADME, organism-based; conditions: in vivo, read-out: Drug uptake
[9] = test system: Hepatitis C virus; test: Antiviral activity against HCV infected in human HBI10A cells at 20 uM by subgenomic viral replicon assay; assay type: functional, Hepacivirus hominis
[10] = test system: Hepatocyte; test: Stability in cryopreserved primary human hepatocytes assessed as increase in intracellular nucleoside triphosphate formation by LC-MS/MS analysis; assay type: ADME, cell-based
[11] = test system: Hepatitis C virus; test: Antiviral activity against HCV assessed as logarithmic reduction in plasma viral RNA at 800 mg, po BID after 14 days; assay type: functional, Hepacivirus hominis
[12] = Stability in human HBI10A cells assessed as intracellular nucleoside triphosphate AUC (0 to 24 hrs) at 100 uM by LC-MS/MS analysis
[13] = Drug level in hamster liver assessed as nucleoside triphosphate level at 1 mg/kg, sc after 24 hrs; assay type: ADME, organism-based; parameters: dose 1 mg/kg, route subcutaneous; conditions: cricetinae, in vivo, read-out: Drug uptake
[14] = Drug level in rabbit liver assessed as nucleoside triphosphate level at 1 mg/kg, sc after 24 hrs; assay type: ADME, organism-based, Oryctolagus cuniculus; parameters: dose 1 mg/kg, route subcutaneous; conditions: in vivo, read-out: Drug uptake
[15] = test system: Liver; test: Drug level in rat liver assessed as nucleoside triphosphate level at 1 mg/kg, sc after 24 hrs; assay type: ADME, organism-based; parameters: dose 1 mg/kg, route subcutaneous; conditions: in vivo, read-out: Drug uptake
[16] = test system: Hamster; test: AUC (0 to 48 hrs) in hamster at 1 mg/kg, sc; assay type: ADME, organism-based, Plasma; parameters: time < 48 hr, dose 1 mg/kg, route subcutaneous; conditions: cricetinae, in vivo

Row | Compound | Ratio CC50/EC50 [1] | CC50 [2] | EC50 ([3]; Hepatitis C virus, HBI10A) | also measured
1 | CCOC(=O)[C@H](CC(C)C)NP(=O)(OC[C@H]1O[C@@H](n2ccc(N)nc2=O)[C@](C)(O)[C@@H]1O)Oc1ccc(Cl)cc1 (mixture of isomers) | >7 | > 50 µM | 7 µM | 
2 | CC(C)C(=O)OC[C@@]1(N=[N+]=[N-])O[C@@H](n2ccc(N)nc2=O)[C@H](OC(=O)C(C)C)[C@@H]1OC(=O)C(C)C [BALAPIRAVIR] |  |  |  | Activity [4]: 1.2
3 | COC(=O)[C@H](Cc1ccccc1)NP(=O)(OC[C@H]1O[C@@H](n2ccc(N)nc2=O)[C@](C)(O)[C@@H]1O)Oc1ccc(Cl)cc1 (mixture of isomers) |  | > 20 µM | > 20 µM | 
4 | CCOC(=O)[C@H](C)NP(=O)(OC[C@H]1O[C@@H](n2ccc(N)nc2=O)[C@](C)(O)[C@@H]1O)Oc1ccc(C[C@H](N)C(=O)OC)cc1 (stereo partly specified) |  | > 20 µM | > 20 µM | 
5 | COC(=O)[C@@H](C)NP(=O)(OC[C@H]1O[C@@H](n2ccc(N)nc2=O)[C@](C)(O)[C@@H]1O)Oc1ccc(Cl)cc1 (mixture of isomers) | >2.5 | > 20 µM | 7.7 µM | 
6 | CC(C)C(=O)OC[C@H]1O[C@@H](n2ccc(N)nc2=O)[C@](C)(F)[C@@H]1OC(=O)C(C)C [MERICITABINE] |  |  |  | Activity [5]: 2.7
7 | C[C@@]1(O)[C@H](O)[C@@H](CO)O[C@H]1n1ccc(N)nc1=O |  |  |  | Activity [6]: 2 µM
8 | CCOC(=O)[C@@H](NP(=O)(OC[C@H]1O[C@@H](n2ccc(N)nc2=O)[C@](C)(O)[C@@H]1O)Oc1ccc(Cl)cc1)c1ccccc1 (mixture of isomers) | >2.5 | > 20 µM | 7.4 µM | 
9 | CCCOC(=O)[C@H](C)NP(=O)(OC[C@H]1O[C@@H](n2ccc(N)nc2=O)[C@](C)(O)[C@@H]1O)Oc1ccccc1 (stereo partly specified) |  | > 20 µM | 0.97 µM | 
10 | CCCC(CCC)C(=O)OCCNP(=O)(O)OC[C@H]1O[C@@H](n2ccc(N)nc2=O)[C@](C)(O)[C@@H]1O |  |  |  | Drug uptake [7]: 13 µM; concentration [8]: 36 µM
11 | CCOC(=O)[C@H](C)NP(=O)(OC[C@H]1O[C@@H](n2ccc(N)nc2=O)[C@](C)(O)[C@@H]1O)OCC(Cl)(Cl)Cl (stereo partly specified) | >5 | > 50 µM | 10 µM | inhibition at 20 µM [9]: 52%
12 | CCOC(=O)[C@H](Cc1c[nH]c2ccccc12)NP(=O)(OC[C@H]1O[C@@H](n2ccc(N)nc2=O)[C@](C)(O)[C@@H]1O)Oc1ccc(Cl)cc1 (single isomer, unassigned) | >3 | > 50 µM | 17 µM | 
13 | COC(=O)[C@H](C)NP(=O)(OC[C@H]1O[C@@H](n2ccc(N)nc2=O)[C@](C)(O)[C@@H]1O)Oc1ccc(OC)cc1 (mixture of isomers) | >13 | > 50 µM | 3.7 µM | 
14 | CCCC[C@H](NP(=O)(OC[C@H]1O[C@@H](n2ccc(N)nc2=O)[C@](C)(O)[C@@H]1O)Oc1ccc(Cl)cc1)C(=O)OCC (mixture of isomers) | >13 | > 20 µM | 1.5 µM | 
15 | CC(C)[C@H](N)C(=O)O[C@@H]1[C@@H](CO)O[C@@H](n2ccc(N)nc2=O)[C@]1(C)O [VALOPICITABINE] | >13 | > 100 µM | 7.6 µM | Activity [10]: Dose-dependent effect; Activity [11]: 1.2; AUC [12]: 70 µM·h
16 | CCOC(=O)[C@H](C)NP(=O)(OC[C@H]1O[C@@H](n2ccc(N)nc2=O)[C@](C)(O)[C@@H]1O)Oc1ccccc1C (stereo partly specified) | 50 | 9 µM | 0.18 µM | 

Row | Compound | Ratio CC50/EC50 [1] | CC50 [2] | EC50 ([3]; Hepatitis C virus, HBI10A) | also measured
17 | CCOC(=O)[C@H](C)NP(=O)(OC[C@H]1O[C@@H](n2ccc(N)nc2=O)[C@](C)(O)[C@@H]1O)Oc1ccc2c(ccn2C(=O)OC(C)(C)C)c1 (stereo partly specified) | 40 | > 20 µM | 0.5 µM | 
18 | COC(=O)CNP(=O)(OC[C@H]1O[C@@H](n2ccc(N)nc2=O)[C@](C)(O)[C@@H]1O)Oc1ccc(Cl)cc1 (mixture of isomers) | >25 | > 20 µM | 0.8 µM | 
19 | COCCCOC(=O)[C@H](C)NP(=O)(OC[C@H]1O[C@@H](n2ccc(N)nc2=O)[C@](C)(O)[C@@H]1O)Oc1ccccc1 (stereo partly specified) |  | > 20 µM | 1.9 µM | 
20 | CCCC(CCC)COC(=O)[C@H](C)NP(=O)(O)OC[C@H]1O[C@@H](n2ccc(N)nc2=O)[C@](C)(O)[C@@H]1O |  | > 100 µM | 8.2 µM | concentration [13]: 6 µM; Drug uptake [7]: 39 µM; concentration [14]: 4.1 µM; concentration [15]: 2.9 µM; AUC [16]: 700 µM·h; concentration [8]: 5 µM
21 | CCOC(=O)[C@H](C)NP(=O)(OC[C@H]1O[C@@H](n2ccc(N)nc2=O)[C@](C)(O)[C@@H]1O)Oc1ccc(Cl)cc1 (stereo partly specified) |  | > 20 µM |  | EC50 ([3]; hbi10a): 1 µM
22 | CCOC(=O)[C@H](C)NP(=O)(OCc1ccccc1)OC[C@H]1O[C@@H](n2ccc(N)nc2=O)[C@](C)(O)[C@@H]1O (stereo partly specified) |  | > 20 µM | > 20 µM | 
23 | CCCCOC(=O)[C@H](C)NP(=O)(OC[C@H]1O[C@@H](n2ccc(N)nc2=O)[C@](C)(O)[C@@H]1O)Oc1ccccc1Cl (stereo partly specified) | >23 | > 20 µM | 0.87 µM | 
24 | COC(=O)[C@H](C)NP(=O)(OC[C@H]1O[C@@H](n2ccc(N)nc2=O)[C@](C)(O)[C@@H]1O)Oc1ccc(C(F)(F)F)cc1 (stereo partly specified) | >5 | > 50 µM | 9.6 µM | 
25 | CCOC(=O)[C@H](C)NP(=O)(OC[C@H]1O[C@@H](n2ccc(N)nc2=O)[C@](C)(O)[C@@H]1O)Oc1ccccc1C(=O)OC (mixture of isomers) | >5 | > 50 µM | 11 µM | 
26 | CCOC(=O)[C@H](C)NP(=O)(OC[C@H]1O[C@@H](n2ccc(N)nc2=O)[C@](C)(O)[C@@H]1O)Oc1cc(C)c(Cl)cc1C(C)C (stereo partly specified) | 47 | 9 µM | 0.19 µM | 
27 | CCCCOC(=O)[C@H](C)NP(=O)(OC[C@H]1O[C@@H](n2ccc(N)nc2=O)[C@](C)(O)[C@@H]1O)Oc1cccc2ccccc12 (stereo partly specified) |  | 9 µM | 0.09 µM | 
28 | COC(=O)CCNP(=O)(OC[C@H]1O[C@@H](n2ccc(N)nc2=O)[C@](C)(O)[C@@H]1O)Oc1ccc(Cl)cc1 (mixture of isomers) |  | > 20 µM | > 20 µM | 
29 | CCOC(=O)[C@H](C)NP(=O)(OC[C@H]1O[C@@H](n2ccc(N)nc2=O)[C@](C)(O)[C@@H]1O)Oc1ccc(Cl)cc1 (single isomer, unassigned) |  |  |  | EC50 ([3]; hbi10a): 7.9 µM
30 | CCOC(=O)[C@H](C)NP(=O)(OC[C@H]1O[C@@H](n2ccc(N)nc2=O)[C@](C)(O)[C@@H]1O)Oc1ccc(Cl)cc1 (mixture of isomers) |  |  |  | EC50 ([3]; hbi10a): 1.8 µM
31 | CCOC(=O)[C@H](C)NP(=O)(OC[C@H]1O[C@@H](n2ccc(N)nc2=O)[C@](C)(O)[C@@H]1O)Oc1cccc2ccccc12 (stereo partly specified) | 75 | 15 µM | 0.2 µM | 
32 | CCCCOC(=O)[C@H](C)NP(=O)(OC[C@H]1O[C@@H](n2ccc(N)nc2=O)[C@](C)(O)[C@@H]1O)Oc1ccc(Cl)c2ccccc12 (mixture of isomers) | 125 | > 20 µM | 0.16 µM | 
